Holding throughout (type): cell-based
One assay addresses T1, Interleukin-5 (Mus musculus, UniProt P04401).
T1 sequence (P04401 whole entry): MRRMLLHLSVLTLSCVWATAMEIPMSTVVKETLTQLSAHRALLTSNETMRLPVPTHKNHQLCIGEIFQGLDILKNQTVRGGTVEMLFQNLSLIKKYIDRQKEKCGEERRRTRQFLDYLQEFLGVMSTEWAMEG
As to the kind of experiment: Inhibition of interleukin-5 in mouse Y16 cells. The gist of the method: (§1)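 IL-5-dependent mouse pro-B Y16 cells were incubated with 3 units/mL mIL-5 for 48 h, with or without test sample. Cell metabolism was then read with the tetrazolium salt WST-1 as an index of proliferation.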

The target in assay [1] is T2, Interleukin-5 (Mus musculus) (UniProt P04401).
T2 sequence (whole entry): T1 sequence (P04401 whole entry)
As to the kind of experiment: Inhibition of interleukin-5 in mouse Y16 cells at 30 uM. The method in brief:
as §1

Assay [2] concerns the target T2, Interleukin-5 (Mus musculus). Briefly: Inhibition of interleukin-5 in mouse Y16 cells at 50 uM. The method in brief: as §1

The values that follow come from ChEMBL document CHEMBL1177657, “Design and synthesis of novel hydroxyalkylaminomethylchromones for their IL-5 inhibitory activity” (Bioorg Med Chem, 2010).

Structures are written as SMILES. “And” between values parts separate entries of the source, which are not always exact repeats. Equal values may be shown once. A value given as a limit tells only on which side of the number the result lay.

The term IC50 denotes the concentration at which inhibition is half-maximal. Low readings indicate higher potency, high ones lower potency. Usually inhibition stands for the share of the control response that was lost under treatment. Read a high inhibition as a strong effect.

For the molecule `O=c1c(CNCCO)coc2cccc(OCC3CCCCC3)c12`, on Interleukin-5, the IC50 is greater than 50 µM. Also, in assay [1], the inhibition came out at 13%.

For the molecule `O=c1c(CNCc2ccc(O)cc2)coc2cccc(OCC3CCCCC3)c12`, the IC50 at Interleukin-5 was 28.5 µM. Moreover, the inhibition in assay [1] worked out at 50%.

In turn, `COc1ccc(NCc2coc3cccc(OCC4CCCCC4)c3c2=O)cc1` showed a half-maximal inhibitory concentration (IC50) at Interleukin-5 greater than 50 µM. Also, in assay [1], the inhibition turned out to be 31%.

`O=c1c(CNC(CO)c2ccccc2)coc2cccc(OCC3CCCCC3)c12` (centres undefined) showed an IC50 against Interleukin-5 of 18.5 µM. The inhibition in assay [1] turned out to be 88%.

Regarding `O=c1c(-c2ccc(O[C@@H]3O[C@H](CO)[C@@H](O)[C@H](O)[C@H]3O)cc2)coc2cc(O)cc(O)c12` [SOPHORICOSIDE], the concentration for half-maximal inhibition (IC50) against Interleukin-5 is 1.4 µM and 10.6 µM. The molecule also had an inhibition in assay [2] of 79.1%.

In turn, `COc1ccc(CNCc2coc3cccc(OCC4CCCCC4)c3c2=O)cc1` returned an IC50 against Interleukin-5 greater than 30 µM. The inhibition in assay [1] came out at 43%.

In the case of `O=c1c(CNC(CCO)c2ccccc2)coc2cccc(OCC3CCCCC3)c12` (centres undefined), at Interleukin-5, the half-maximal inhibitory concentration (IC50) was greater than 50 µM. This molecule also had an inhibition in assay [1] of 30%.

The molecule `CC(C)(C)C(CO)NCc1coc2cccc(OCC3CCCCC3)c2c1=O` (centres undefined) showed an IC50 at Interleukin-5 of 26.2 µM. Besides, in assay [1], the inhibition came out at 65%.

Turning to `CC(C)(CO)NCc1coc2cccc(OCC3CCCCC3)c2c1=O`, the concentration for half-maximal inhibition (IC50) at Interleukin-5 came to 26.4 µM. This molecule also came in with an inhibition in assay [1] of 63%.

Regarding `O=c1c(CNC(CO)Cc2ccccc2)coc2cccc(OCC3CCCCC3)c12` (centres undefined), the half-inhibitory concentration (IC50) against Interleukin-5 turned out to be 25.7 µM. For the same molecule, in assay [1], the inhibition stood at 72%.

In turn, `O=c1c(CNCCCO)coc2cccc(OCC3CCCCC3)c12` returned a half-maximal inhibitory concentration (IC50) at Interleukin-5 greater than 50 µM. Moreover, in assay [1], the inhibition worked out at 15%.

In turn, `O=c1c(CNC(CO)CC2CCCCC2)coc2cccc(OCC3CCCCC3)c12` (centres undefined) had a 50% inhibitory concentration (IC50) on Interleukin-5 of 17.3 µM. This molecule came in with an inhibition in assay [1] of 93%.

For the molecule `O=c1c(CNCCCCCO)coc2cccc(OCC3CCCCC3)c12`, the IC50 on Interleukin-5 was greater than 50 µM. The same molecule registered an inhibition in assay [1] of 20%.

With `O=c1c(CNc2ccccc2)coc2cccc(OCC3CCCCC3)c12`, the IC50 at Interleukin-5 was greater than 50 µM. This molecule also showed an inhibition in assay [1] of 14%.

Take `O=c1c(CNc2ccc(O)cc2)coc2cccc(OCC3CCCCC3)c12`: the IC50 on Interleukin-5 is 27.3 µM. The molecule further showed an inhibition in assay [1] of 57%.

`CCCC(CO)NCc1coc2cccc(OCC3CCCCC3)c2c1=O` (centres undefined) had an IC50 on Interleukin-5 greater than 50 µM. In assay [1], this molecule returned an inhibition of 13%.

Turning to `O=c1c(CNCc2ccccc2)coc2cccc(OCC3CCCCC3)c12`, the IC50 against Interleukin-5 was greater than 50 µM. In addition, the inhibition in assay [1] turned out to be 32%.
